{"source": "ChEMBL document CHEMBL4680120", "about": "“Novel anti-Alzheimer phenol-lipoyl hybrids: Synthesis, physico-chemical characterization, and biological evaluation” (Eur J Med Chem, 2020)", "key": {"[1]": {"assay": "Solubility of compound in water by HPLC analysis", "format": "physicochemical"}, "[2]": {"assay": "Stability in simulated gastric fluid at pH 1.2 assessed as relative difference measured after 15 mins in presence of pepsin by HPLC analysis", "format": "ADME", "settings": "isolated protein, pH 1.2, 0.25 h", "how_it_was_run": "(§1)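 Incubation in simulated gastric fluid (pH 1.2, pepsin) or simulated intestinal fluid (pH 6.8, pancreatin). Aliquots deproteinized with ice-cold acetonitrile, centrifuged at 4°C and 12000 rpm for 10 min, filtered, analyzed by HPLC. RD% = (Ci − Cf)/Ci × 100. Stable if RD < 5%. Means of three experiments.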"}, "[3]": {"assay": "Stability in simulated gastric fluid at pH 1.2 assessed as relative difference measured after 30 mins in presence of pepsin by HPLC analysis", "format": "ADME", "settings": "isolated protein, pH 1.2, 0.5 h", "how_it_was_run": "as §1"}, "[4]": {"assay": "Stability in simulated gastric fluid at pH 1.2 assessed as relative difference measured after 60 mins in presence of pepsin by HPLC analysis", "format": "ADME", "settings": "isolated protein, pH 1.2, 1 h", "how_it_was_run": "as §1"}, "[5]": {"assay": "Stability in simulated intestinal fluid at pH 6.8 assessed as relative difference measured after 15 mins in presence of pancreatin by HPLC analysis", "format": "ADME", "settings": "simulated gi fluid, pH 6.8, 0.25 h", "how_it_was_run": "as §1"}, "[6]": {"assay": "Stability in simulated intestinal fluid at pH 6.8 assessed as relative difference measured after 30 mins in presence of pancreatin by HPLC analysis", "format": "ADME", "settings": "simulated gi fluid, pH 6.8, 0.5 h", "how_it_was_run": "as §1"}, "[7]": {"assay": "Stability in simulated intestinal fluid at pH 6.8 assessed as relative difference measured after 60 mins in presence of pancreatin by HPLC analysis", "format": "ADME", "settings": "simulated gi fluid, pH 6.8, 1 h", "how_it_was_run": "as §1"}, "[8]": {"assay": "Stability in simulated intestinal fluid at pH 6.8 assessed as relative difference measured after 120 mins in presence of pancreatin by HPLC analysis", "format": "ADME", "settings": "simulated gi fluid, pH 6.8, 2 h", "how_it_was_run": "as §1"}, "[9]": {"assay": "Stability in simulated intestinal fluid at pH 6.8 assessed as relative difference measured after 180 mins in presence of pancreatin by HPLC analysis", "format": "ADME", "settings": "simulated gi fluid, pH 6.8, 3 h", "how_it_was_run": "as §1"}, "[10]": {"assay": "Half life in human plasma by HPLC analysis", "format": "ADME, cell-free", "how_it_was_run": "(§2)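 Compound stock added to human plasma pre-warmed to 37°C and diluted with 0.02 M phosphate buffer (pH 7.4) to 80% plasma. 100 μL samples taken over time, quenched with 200 μL cold acetonitrile, centrifuged, and supernatant analyzed by HPLC. t½ and kobs are means of three experiments.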"}, "[11]": {"assay": "Stability in human plasma assessed as observed rate constant by HPLC analysis", "format": "ADME, cell-free", "how_it_was_run": "as §2"}, "SH-SY5Y [12]": {"test_system": "SH-SY5Y", "assay": "Cytotoxicity against human SH-SY5Y cells assessed as reduction in cell viability at 1 to 250 mg/l measured after 48 hrs by MTT assay", "format": "cell-based", "settings": "dose 1-250 mg/L", "how_it_was_run": "(§3)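 SH-SY5Y cells grown in DMEM/F12 with 10% FBS and differentiated with retinoic acid (10 μM), seeded at 1×10^4 per well and cultured 24 h. Cells were given hybrids at 1–250 mg/L with or without Aβ1-42 (20 μM) for 48 h. MTT (5 mg/mL) added for 4 h at 37°C, DMSO solubilization, read at 570/630 nm. LDH read at 450 nm. Five independent experiments.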"}, "SH-SY5Y [13]": {"test_system": "SH-SY5Y", "assay": "Neuroprotective activity against amyloid beta (1 to 42)-induced toxicity in human SH-SY5Y cells assessed as increase in cell viability at 1 to 250 mg/l measured after 48 hrs by MTT assay", "format": "functional, cell-based", "settings": "dose 1-250 mg/L", "how_it_was_run": "as §3"}, "SH-SY5Y [14]": {"test_system": "SH-SY5Y", "assay": "Neuroprotective activity against amyloid beta (1 to 42)-induced toxicity in human SH-SY5Y cells assessed as increase in cell viability at 1 to 250 mg/l measured after 48 hrs by LDH release assay", "format": "functional, cell-based", "settings": "dose 1-250 mg/L", "how_it_was_run": "as §3"}, "SH-SY5Y [15]": {"test_system": "SH-SY5Y", "assay": "Neuroprotective activity against amyloid beta (1 to 42)-induced apoptosis in human SH-SY5Y cells assessed as early apoptotic cells at IC50 measured after 48 hrs by Annexin-V/Propidium iodide staining based flow cytometry (reference value: 0.74%)", "format": "functional"}, "SH-SY5Y [16]": {"test_system": "SH-SY5Y", "assay": "Neuroprotective activity against amyloid beta (1 to 42)-induced apoptosis in human SH-SY5Y cells assessed as late apoptotic cells at IC50 measured after 48 hrs by Annexin-V/Propidium iodide staining based flow cytometry (reference value: 33.72%)", "format": "functional"}, "SH-SY5Y [17]": {"test_system": "SH-SY5Y", "assay": "Neuroprotective activity against amyloid beta (1 to 42)-induced apoptosis in human SH-SY5Y cells assessed as necrotic cells at IC50 measured after 48 hrs by Annexin-V/Propidium iodide staining based flow cytometry (reference value: 6.99%)", "format": "functional"}, "Erythrocyte [18]": {"test_system": "Erythrocyte", "assay": "Antioxidant activity in human RBC assessed as increase in total antioxidant capacity level up to 400 ug/ml measured after 72 hrs relative to control", "format": "functional", "settings": "dose microg/ml <=400"}, "Erythrocyte [19]": {"test_system": "Erythrocyte", "assay": "Cytoprotective activity against H2O2-induced oxidative damage in human RBC assessed as increase in cell viability measured after 72 hrs by MTT assay", "format": "functional, cell-based"}, "Erythrocyte [20]": {"test_system": "Erythrocyte", "assay": "Cytoprotective activity against H2O2-induced oxidative damage in human RBC assessed as increase in cell viability measured after 72 hrs by LDH release assay", "format": "functional, cell-based", "how_it_was_run": "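Heparinized whole blood cultured with phytohemagglutinin. Cells were co-incubated with 50 or 100 μM hybrid and H2O2 (25 μM). Viability was read by MTT: lymphocytes at 2×10^5 per well, MTT 4 h at 37°C, formazan dissolved in DMSO, absorbance 570 nm. LDH release was measured on 100 μL medium with a commercial kit. Results are relative to untreated control.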"}, "Erythrocyte [21]": {"test_system": "Erythrocyte", "assay": "Cytoprotective activity against H2O2-induced oxidative damage in human RBC assessed as recovery of H2O2-induced cell death at 50 to 100 uM measured after 72 hrs by MTT assay relative to control", "format": "functional", "settings": "dose 50-100 µM"}, "Erythrocyte [22]": {"test_system": "Erythrocyte", "assay": "Cytoprotective activity against H2O2-induced oxidative damage in human RBC assessed as recovery of H2O2-induced cell death at 50 to 100 uM measured after 72 hrs by LDH release assay relative to control", "format": "functional", "settings": "dose 50-100 µM", "how_it_was_run": "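Heparinised human whole blood cultured in phytohemagglutinin-containing chromosome medium and co-incubated with hybrids and H2O2 at 37C for 72 h. LDH released into the culture medium was measured with a commercial kit. Triton X-100 served as positive control, with untreated cultures as reference. Cytoprotection was expressed as viability relative to control.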"}, "Erythrocyte [23]": {"test_system": "Erythrocyte", "assay": "Cytoprotective activity against H2O2-induced oxidative damage in human RBC assessed as restoration of antioxidant activity measured after 72 hrs by TAC assay", "format": "functional, cell-based"}, "Erythrocyte [24]": {"test_system": "Erythrocyte", "assay": "Cytoprotective activity against H2O2-induced oxidative damage in human RBC assessed as restoration of antioxidant activity at 50 uM measured after 72 hrs by TAC assay relative to control", "format": "functional"}, "Erythrocyte [25]": {"test_system": "Erythrocyte", "assay": "Cytoprotective activity against H2O2-induced oxidative damage in human RBC assessed as restoration of antioxidant activity at 100 uM measured after 72 hrs by TAC assay relative to control", "format": "functional"}}, "note": "Calls of active or inactive are those of the source. No cut-off for these calls is given here."}
{"smiles": "COc1ccc(/C=C/C(=O)OCCOCCNC(=O)CCCCC2CCSS2)cc1OC", "note": "(stereo not given)", "values": [{"measurement": "solubility", "setting": "[1]", "result": 10, "unit": "µg/mL"}, {"measurement": "fold change (FC)", "setting": "[2]", "result": 5.6, "unit": "%"}, {"measurement": "fold change (FC)", "setting": "[3]", "result": 7.35, "unit": "%"}, {"measurement": "fold change (FC)", "setting": "[4]", "result": 30.76, "unit": "%"}, {"measurement": "fold change (FC)", "setting": "[5]", "result": 12.01, "unit": "%"}, {"measurement": "fold change (FC)", "setting": "[6]", "result": 21.06, "unit": "%"}, {"measurement": "fold change (FC)", "setting": "[7]", "result": 27.2, "unit": "%"}, {"measurement": "fold change (FC)", "setting": "[8]", "result": 31.38, "unit": "%"}, {"measurement": "fold change (FC)", "setting": "[9]", "result": 40.3, "unit": "%"}, {"measurement": "half-life", "setting": "[10]", "result": 17.2, "unit": "h"}, {"measurement": "K", "setting": "[11]", "result": 0.042, "unit": "h⁻¹"}, {"measurement": "Activity", "setting": "SH-SY5Y [12]", "result": "Non-Toxic"}, {"measurement": "Activity", "setting": "SH-SY5Y [13]", "result": "Active"}, {"measurement": "Activity", "setting": "SH-SY5Y [14]", "result": "Active"}, {"measurement": "Activity", "setting": "SH-SY5Y [15]", "result": 2.85, "unit": "%"}, {"measurement": "Activity", "setting": "SH-SY5Y [16]", "result": 15.39, "unit": "%"}, {"measurement": "Activity", "setting": "SH-SY5Y [17]", "result": 1.6, "unit": "%"}, {"measurement": "Activity", "setting": "Erythrocyte [18]", "result": 2, "unit": "%"}, {"measurement": "Activity", "setting": "Erythrocyte [19]", "result": "Dose-dependent effect"}, {"measurement": "Activity", "setting": "Erythrocyte [20]", "result": "Dose-dependent effect"}, {"measurement": "Activity", "setting": "Erythrocyte [21]", "result": 0.5, "unit": "%"}, {"measurement": "Activity", "setting": "Erythrocyte [22]", "result": 0.4, "unit": "%"}, {"measurement": "Activity", "setting": "Erythrocyte [23]", "result": "Dose-dependent effect"}, {"measurement": "Activity", "setting": "Erythrocyte [24]", "result": 12.5, "unit": "%"}, {"measurement": "Activity", "setting": "Erythrocyte [25]", "result": 29.2, "unit": "%"}]}
